According to ChEMBL document CHEMBL2040839, “Novel cinnamic acid/4-aminoquinoline conjugates bearing non-proteinogenic amino acids: towards the development of potential dual action antimalarials” (Eur J Med Chem, 2012):
pIC50: −log10 of the molar value.

Columns and labels:
[1] = Inhibition of Plasmodium falciparum falcipain 2 using substrate benzoxycarbonyl-Leu-Arg-7-amino-4-methyl-coumarin preincubated for 30 mins before substrate addition by fluorescence assay
Outline: (§1)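 Recombinant enzyme (1 nM) incubated with inhibitor at varied concentrations (from 10 mM DMSO stocks) in 100 mM sodium acetate pH 5.5, 10 mM DTT, 30 min at room temperature. Substrate then added at 25 μM final. Fluorescence monitored continuously for 30 min at room temperature; IC50 from curve fitting. FP3 tested only for compounds with FP2 IC50 < 50 μM.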

[2] = test system: Plasmodium falciparum; test: Antiplasmodial activity against chloroquine-resistant blood-stage Plasmodium falciparum W2 after 48 hrs by flow cytometric analysis; format: functional, organism-based; conditions: W2, 48 h
Outline: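 Synchronized ring-stage W2 parasites cultured 48 h with multiple compound concentrations (from 1000× DMSO stocks) in RPMI 1640 with 10% human serum or 0.5% Albumax. Cells then fixed in 1% formaldehyde/PBS pH 7.4 for 48 h at room temperature and stained with YOYO-1 (1 nM) in 0.1% Triton X-100. Parasitemia read by flow cytometry. IC50 taken from percent-of-control parasitemia curves, R2 >0.95.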

[3] = Inhibition of Plasmodium falciparum falcipain 3 using substrate benzoxycarbonyl-Leu-Arg-7-amino-4-methyl-coumarin preincubated for 30 mins before substrate addition by fluorescence assay; outline: as §1
[4] = test system: Heme; test: Inhibition of heme polymerization at 1 mM after 48 hrs by spectrophotometry relative to chloroquine
Outline: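 Hemin chloride in DMSO (5.2 mg/mL) mixed with compound in DMSO (0.1–1 mM), in triplicate; water or DMSO as negative control, 1 mM CQ as positive. β-hematin formation started with 0.2 M acetate buffer pH 4.4, then 48 h at 37 °C. Pellet washed with DMSO, dissolved in 0.2 M NaOH, diluted 1:6 in 0.1 M NaOH, read at 405 nm.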

| SMILES | pIC50 [1] | pIC50 [2] | pIC50 [3] | inhibition [4] |
| --- | --- | --- | --- | --- |
| CC(C)C[C@@H](NC(=O)/C=C/c1ccc(Br)cc1)C(=O)N[C@H](CCc1ccccc1)C(=O)Nc1ccnc2cc(Cl)ccc12 | 4.32 | 5.59 | < 4.30 | < 50% |
| O=C(/C=C/c1cccc([N+](=O)[O-])c1)Nc1ccnc2cc(Cl)ccc12 | 4.85 | < 5.00 | < 4.30 | < 50% |
| CC(C)C[C@@H](NC(=O)/C=C/c1cccc(F)c1)C(=O)N[C@H](CCc1ccccc1)C(=O)Nc1ccnc2cc(Cl)ccc12 | 4.64 | 5.27 | < 4.30 | < 50% |
| O=C(/C=C/c1ccccc1[N+](=O)[O-])Nc1ccnc2cc(Cl)ccc12 | 4.63 | < 5.00 | < 4.30 | < 50% |
| CC(C)C[C@@H](NC(=O)/C=C/c1ccccc1)C(=O)N[C@H](CCc1ccccc1)C(=O)Nc1ccnc2cc(Cl)ccc12 | 4.71 | 5.31 | < 4.30 | < 50% |
| Cc1ccc(/C=C/C(=O)Nc2ccnc3cc(Cl)ccc23)cc1 | 4.55 | < 5.00 | < 4.30 | < 50% |
| CC(C)C[C@@H](NC(=O)/C=C/c1ccc(N)cc1)C(=O)N[C@H](CCc1ccccc1)C(=O)Nc1ccnc2cc(Cl)ccc12 | 4.69 | 5.48 | < 4.30 | > 75% |
| CC(C)C[C@@H](NC(=O)/C=C/c1ccc([N+](=O)[O-])cc1)C(=O)N[C@H](CCc1ccccc1)C(=O)Nc1ccnc2cc(Cl)ccc12 | < 4.30 | 5.91 | – | > 75% |
| CC(C)C[C@H](NC(=O)/C=C/c1ccccc1)C(=O)N[C@@H](CCc1ccccc1)C(=O)Nc1ccnc2cc(Cl)ccc12 | 4.30 | 5.10 | – | – |
| O=C(/C=C/c1cccc(F)c1)Nc1ccnc2cc(Cl)ccc12 | < 4.30 | < 5.00 | – | < 50% |
| CC(C)C[C@@H](NC(=O)/C=C/c1ccc(C(C)C)cc1)C(=O)N[C@H](CCc1ccccc1)C(=O)Nc1ccnc2cc(Cl)ccc12 | < 4.30 | 6.08 | – | < 50% |
| COc1ccc(/C=C/C(=O)Nc2ccnc3cc(Cl)ccc23)cc1 | < 4.30 | < 5.00 | – | < 50% |
| CC(C)C[C@@H](NC(=O)/C=C/c1ccc(F)cc1)C(=O)N[C@H](CCc1ccccc1)C(=O)Nc1ccnc2cc(Cl)ccc12 | 4.30 | 5.33 | – | < 50% |
| CC(C)C[C@@H](NC(=O)/C=C/c1cccc([N+](=O)[O-])c1)C(=O)N[C@H](CCc1ccccc1)C(=O)Nc1ccnc2cc(Cl)ccc12 | 4.55 | 5.68 | < 4.30 | < 50% |
| C[C@@H]1CC[C@H]2[C@@H](C)C(=O)O[C@@H]3O[C@@]4(C)CC[C@@H]1[C@]32OO4 [ARTEMISININ] | – | 8.06 | – | – |
| O=C(/C=C/c1ccc(F)cc1)Nc1ccnc2cc(Cl)ccc12 | < 4.30 | < 5.00 | – | < 50% |
| O=C(/C=C/c1ccc(Cl)cc1)Nc1ccnc2cc(Cl)ccc12 | 4.38 | < 5.00 | < 4.30 | < 50% |
| CC(C)c1ccc(/C=C/C(=O)Nc2ccnc3cc(Cl)ccc23)cc1 | < 4.30 | < 5.00 | – | < 50% |
| CC(C)C[C@@H](NC(=O)/C=C/c1ccccc1[N+](=O)[O-])C(=O)N[C@H](CCc1ccccc1)C(=O)Nc1ccnc2cc(Cl)ccc12 | < 4.30 | 5.78 | – | 50% |
| O=C(/C=C/c1ccc([N+](=O)[O-])cc1)Nc1ccnc2cc(Cl)ccc12 | < 4.30 | < 5.00 | – | < 50% |
| O=C(/C=C/c1ccc(Br)cc1)Nc1ccnc2cc(Cl)ccc12 | 4.48 | < 5.00 | < 4.30 | < 50% |
| CC(C)C[C@H](NC(=O)[C@H]1O[C@@H]1C(=O)O)C(=O)NCCCCN=C(N)N [E-64] | 7.61 | – | – | – |
| Cc1ccc(/C=C/C(=O)N[C@H](CC(C)C)C(=O)N[C@H](CCc2ccccc2)C(=O)Nc2ccnc3cc(Cl)ccc23)cc1 | < 4.30 | 5.71 | – | > 75% |
| O=C(/C=C/c1ccccc1)Nc1ccnc2cc(Cl)ccc12 | < 4.30 | < 5.00 | – | < 50% |
| CC(C)C[C@@H](NC(=O)/C=C/c1ccc(Cl)cc1)C(=O)N[C@H](CCc1ccccc1)C(=O)Nc1ccnc2cc(Cl)ccc12 | < 4.30 | 5.54 | – | < 50% |
| CCN(CC)CCCC(C)Nc1ccnc2cc(Cl)ccc12 (centres undefined) | – | – | – | > 75% |
| COc1ccc(/C=C/C(=O)N[C@H](CC(C)C)C(=O)N[C@H](CCc2ccccc2)C(=O)Nc2ccnc3cc(Cl)ccc23)cc1 | < 4.30 | 4.97 | – | 50% |
